According to ChEMBL document CHEMBL5329191, “Optimization of the 2-arylquinazoline-4(3H)one scaffold for a selective and potent antitrypanosomal agent: modulation of the mechanism of action through chemical functionalization” (RSC Med Chem, 2023):
pIC50: −log10 of the molar value. Values after ≈ are worked out from the molar mass of the structure shown. Active and inactive are the calls of the source. The calls are words filed in the database; no cut-off is given here.

Tests used:
Trypanosoma cruzi [1] = test: Antitrypanosomal activity against of Trypanosoma cruzi epimastigotes assessed as increase in IC50 in presence of FA; assay type: functional
Trypanosoma cruzi [2] = test: Antitrypanosomal activity against of Trypanosoma cruzi epimastigotes in presence of FA; assay type: functional, organism-based
Leishmania infantum [3] = test: Antileishmanial activity against Leishmania infantum promastigotes in presence of FA; assay type: functional, organism-based
Trypanosoma cruzi [4] = test: Induction of ROS production in Trypanosoma cruzi epimastigotes by DCFH-DA staining based flow cytometry analysis; assay type: functional, organism-based
In short: (§1)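 Oxidative stress in parasite cultures was read fluorometrically with the 2,7-dichlorodihydrofluorescein diacetate (DCFH-DA) probe against a negative-control culture, and was also run with metal cations present.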

Leishmania infantum [5] = test: Antileishmanial activity against Leishmania infantum promastigotes; assay type: functional, organism-based
Trypanosoma cruzi [6] = test: Antitrypanosomal activity against of Trypanosoma cruzi epimastigotes; assay type: functional, organism-based
Leishmania infantum [7] = test: Induction of NO production in Leishmania infantum promastigotes by Griess method; assay type: functional, organism-based
In short: (§2)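 NO production in parasite cultures was measured at three test concentrations, either 25, 50 and 100 μM or 1, 5 and 10 μM depending on the compound.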

Trypanosoma cruzi [8] = test: Induction of NO production in Trypanosoma cruzi epimastigotes by Griess method; assay type: functional, organism-based; in short: as §2
Leishmania infantum [9] = test: Induction of ROS production in Leishmania infantum promastigotes by DCFH-DA staining based flow cytometry analysis; assay type: functional, organism-based; in short: as §1
Leishmania infantum [10] = test: Antileishmanial activity against Leishmania infantum promastigotes assessed as increase in IC50 in presence of FA; assay type: functional
Trypanosoma cruzi [11] = test: Induction of NO production in Trypanosoma cruzi epimastigotes at highest concentration by Griess method; assay type: functional; in short: as §2
Leishmania infantum [12] = test: Induction of NO production in Leishmania infantum promastigotes at highest concentration by Griess method; assay type: functional; in short: as §2
[13] = Mutagenicity in Salmonella typhimurium TA98 assessed as number of revertant colonies at 90 uM by Ames test (reference value: 4); assay type: toxicity; details: salmonella enterica subsp. enterica […]
In short: (§3)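 Ames reverse-mutation assay in Salmonella typhimurium TA 98. Revertant colonies were counted at five escalating dose levels alongside a zero-dose (spontaneous revertant) negative control and a 4-nitro-o-phenylenediamine positive control. A compound was called mutagenic when revertants exceeded twice the negative control at two consecutive dose levels.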

Leishmania infantum [14] = test: Antileishmanial activity against Leishmania infantum promastigotes assessed as decrease in IC50 in presence of iron(III); assay type: functional, organism-based
In short: (§4)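 Parasite proliferation was run in the presence of copper(II), iron(III) or zinc(II) salts, each at 1 μM.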

Trypanosoma cruzi [15] = test: Induction of ROS production in Trypanosoma cruzi epimastigotes in presence of Fe3+; assay type: functional, organism-based; in short: as §1
Trypanosoma cruzi [16] = test: […] activity against Trypanosoma cruzi epimastigotes assessed as change in parasites in presence of iron(III); assay type: functional, organism-based; in short: as §4
[17] = Mutagenicity in Salmonella typhimurium TA98 assessed as number of revertant colonies at 830 uM by Ames test (reference value: 4); assay type: toxicity; details: salmonella enterica subsp. enterica […]; in short: as §3
Leishmania infantum [18] = test: Induction of ROS production in Leishmania infantum promastigotes in presence of Cu2+; assay type: functional, organism-based; in short: as §1
[19] = Mutagenicity in Salmonella typhimurium TA98 assessed as number of revertant colonies at 2500 uM by Ames test (reference value: 4); assay type: toxicity; details: salmonella enterica subsp. enterica […]; in short: as §3
[20] = Selectivity index, ratio of CC50 for mouse J774.1 cells to IC50 for Leishmania infantum amastigotes; assay type: toxicity; details: read-out: Ratio CC50/IC50
In short: (§5)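 Cytotoxicity (CC50) was measured on murine J774.1A macrophages. Selectivity index is CC50 divided by parasite IC50 (promastigote, epimastigote or axenic amastigote). Values are the mean of three independent experiments.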

Trypanosoma cruzi [21] = test: Induction of ROS production in Trypanosoma cruzi epimastigotes in presence of Cu2+; assay type: functional, organism-based; in short: as §1
[22] = Selectivity index, ratio of CC50 for mouse J774.1 cells to IC50 for Trypanosoma cruzi epimastigotes; assay type: toxicity; details: read-out: Ratio CC50/IC50; in short: as §5
[23] = Mutagenicity in Salmonella typhimurium TA98 assessed as number of revertant colonies at 7500 uM by Ames test (reference value: 4); assay type: toxicity; details: salmonella enterica subsp. enterica […]; in short: as §3
Trypanosoma cruzi [24] = test: Induction of ROS production in Trypanosoma cruzi epimastigotes in presence of Zn2+; assay type: functional, organism-based; in short: as §1
[25] = Solubility of the compound by UV-Vis spectroscopy; assay type: physicochemical
In short: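 Solubility in μM was determined by UV-Vis spectroscopy.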

[26] = Mutagenicity in Salmonella typhimurium TA98 assessed as number of revertant colonies at 270 uM by Ames test (reference value: 4); assay type: toxicity; details: salmonella enterica subsp. enterica […]; in short: as §3
Leishmania infantum [27] = test: Antileishmanial activity against Leishmania infantum promastigotes assessed as decrease in IC50 in presence of zinc(II); assay type: functional, organism-based; in short: as §4
Leishmania infantum [28] = test: Antileishmanial activity against Leishmania infantum promastigotes assessed as decrease in IC50 in presence of copper(II); assay type: functional, organism-based; in short: as §4
[29] = Selectivity index, ratio of CC50 for mouse J774.1 cells to IC50 for Leishmania infantum promastigotes; assay type: toxicity; details: read-out: Ratio CC50/IC50; in short: as §5
Leishmania infantum [30] = test: Antileishmanial activity against Leishmania infantum axenic amastigotes; assay type: functional, organism-based
Leishmania infantum [31] = test: Induction of ROS production in Leishmania infantum promastigotes in presence of Fe3+; assay type: functional, organism-based; in short: as §1
[32] = Cytotoxicity against mouse J774.1 cells; assay type: toxicity, cell-based; in short: as §5
Trypanosoma cruzi [33] = test: […] activity against Trypanosoma cruzi epimastigotes assessed as change in parasites in presence of copper(II); assay type: functional, organism-based; in short: as §4
Leishmania infantum [34] = test: Induction of ROS production in Leishmania infantum promastigotes in presence of Zn2+; assay type: functional, organism-based; in short: as §1
Trypanosoma cruzi [35] = test: […] activity against Trypanosoma cruzi epimastigotes assessed as change in parasites in presence of zinc(II); assay type: functional, organism-based; in short: as §4
[36] = Mutagenicity in Salmonella typhimurium TA98 assessed as number of revertant colonies at 20 uM by Ames test (reference value: 4); assay type: toxicity; details: salmonella enterica subsp. enterica […]; in short: as §3

O=c1[nH]c(-c2ccc(Cl)cc2)nc2ccccc12
Activity (Trypanosoma cruzi [1]): 34% | pIC50 (Trypanosoma cruzi [2]): 4.62 | pIC50 (Leishmania infantum [3]): 5.21 | Activity (Trypanosoma cruzi [4]): inactive | pIC50 (Leishmania infantum [5]): 5.31 | pIC50 (Trypanosoma cruzi [6]): 4.74 | Activity (Leishmania infantum [7]): inactive | Activity (Trypanosoma cruzi [8]): inactive | Activity (Leishmania infantum [9]): inactive | Activity (Leishmania infantum [10]): 27%

NNc1nc(-c2ccc(Cl)cc2)nc2ccccc12
Activity (Trypanosoma cruzi [11]): >2 µM | Activity (Trypanosoma cruzi [1]): 42% | pIC50 (Trypanosoma cruzi [2]): 4.72 | pIC50 (Leishmania infantum [3]): 5.69 | Activity (Leishmania infantum [12]): >4 µM | Activity (Trypanosoma cruzi [4]): inactive | pIC50 (Leishmania infantum [5]): 5.81 | pIC50 (Trypanosoma cruzi [6]): 4.94 | Activity (Leishmania infantum [7]): Dose-Dependent Effect | Activity (Trypanosoma cruzi [8]): Dose-Dependent Effect | Activity (Leishmania infantum [9]): inactive | Activity (Leishmania infantum [10]): 31%

O=[N+]([O-])c1ccc(/C=N/N=c2\[nH]c(-c3cccc(Cl)c3)nc3ccccc23)o1
Activity (Trypanosoma cruzi [11]): 1 µM | Activity [13]: 3 | Activity (Leishmania infantum [14]): Active | Activity (Trypanosoma cruzi [15]): Active | Activity (Trypanosoma cruzi [16]): inactive | Activity (Leishmania infantum [12]): 2 µM | Activity [17]: 9.5 | Activity (Leishmania infantum [18]): Active | Activity [19]: 10.5 | selectivity ratio [20]: 46.7 | Activity (Trypanosoma cruzi [21]): Active | selectivity ratio [22]: 60.2 | Activity [23]: 9.5 | Activity (Trypanosoma cruzi [24]): Active | solubility [25]: 7.11 µM (≈ 2.8 µg/mL) | Activity [26]: 10 | Activity (Leishmania infantum [27]): Active | Activity (Trypanosoma cruzi [4]): Active | Activity (Leishmania infantum [28]): Active | pIC50 (Leishmania infantum [5]): 6.11 | selectivity ratio [29]: 54 | pIC50 (Leishmania infantum [30]): 6.05 | pIC50 (Trypanosoma cruzi [6]): 6.11 | Activity (Leishmania infantum [31]): Active | Activity (Leishmania infantum [7]): Dose-Dependent Effect | Activity (Trypanosoma cruzi [8]): Dose-Dependent Effect | CC50 [32]: 41.6 µM | Activity (Leishmania infantum [9]): Active | Activity (Trypanosoma cruzi [33]): inactive | Activity (Leishmania infantum [34]): Active | Activity (Trypanosoma cruzi [35]): inactive

O=c1[nH]c(-c2ccc(Br)cc2)nc2ccccc12
pIC50 (Leishmania infantum [5]): 5.16 | pIC50 (Trypanosoma cruzi [6]): 4.70

O=[N+]([O-])c1ccc(/C=N/N=c2\[nH]c(-c3cccc(Br)c3)nc3ccccc23)o1
solubility [25]: 5.67 µM (≈ 2.48 µg/mL) | pIC50 (Leishmania infantum [5]): < 4.60 | pIC50 (Trypanosoma cruzi [6]): < 4.60

NNc1nc(-c2ccc(F)cc2)nc2ccccc12
pIC50 (Leishmania infantum [5]): 5.30 | pIC50 (Trypanosoma cruzi [6]): 4.75

O=[N+]([O-])c1ccc(/C=N/N=c2\[nH]c(-c3ccccc3)nc3ccccc23)o1
Activity (Leishmania infantum [14]): Active | Activity (Trypanosoma cruzi [15]): Active | Activity (Trypanosoma cruzi [16]): inactive | Activity (Leishmania infantum [18]): Active | selectivity ratio [20]: 16.2 | Activity (Trypanosoma cruzi [21]): Active | selectivity ratio [22]: 23.9 | Activity (Trypanosoma cruzi [24]): Active | solubility [25]: 7.99 µM (≈ 2.87 µg/mL) | Activity (Leishmania infantum [27]): Active | Activity (Leishmania infantum [28]): Active | pIC50 (Leishmania infantum [5]): 6.06 | selectivity ratio [29]: 17.1 | pIC50 (Leishmania infantum [30]): 6.03 | pIC50 (Trypanosoma cruzi [6]): 6.20 | Activity (Leishmania infantum [31]): Active | CC50 [32]: 15.1 µM | Activity (Trypanosoma cruzi [33]): inactive | Activity (Leishmania infantum [34]): Active | Activity (Trypanosoma cruzi [35]): inactive

O=[N+]([O-])c1ccc(/C=N/N=c2\[nH]c(-c3ccc(Cl)cc3)nc3ccccc23)o1
solubility [25]: 3.21 µM (≈ 1.26 µg/mL) | pIC50 (Leishmania infantum [5]): < 4.60 | pIC50 (Trypanosoma cruzi [6]): < 4.60

Cc1ccc(-c2nc3ccccc3/c(=N/N=C/c3ccc([N+](=O)[O-])o3)[nH]2)cc1
solubility [25]: 7.23 µM (≈ 2.7 µg/mL) | pIC50 (Leishmania infantum [5]): < 4.60 | pIC50 (Trypanosoma cruzi [6]): < 4.60

Nc1ccc([N+](=O)[O-])cc1N
Activity [36]: 365

Cc1ccc(-c2nc(NN)c3ccccc3n2)cc1
pIC50 (Leishmania infantum [5]): 5.92 | pIC50 (Trypanosoma cruzi [6]): 4.74

O=c1[nH]c(-c2cccc(Cl)c2)nc2ccccc12
pIC50 (Leishmania infantum [5]): < 4.60 | pIC50 (Trypanosoma cruzi [6]): < 4.60
